13 compounds from ChEMBL document CHEMBL4152378, “Discovery of a Branched Peptide That Recognizes the Rev Response Element (RRE) RNA and Blocks HIV-1 Replication” (J Med Chem, 2018) can be followed below.

What is called pKd is the Kd on a negative log10 scale, so that one unit is a factor of ten.

pKd: −log10 of the molar value. Residues, ends and D or L forms follow the SMILES beside them. *: point of attachment. X1 = N[C@@H](CCCCNC(=O)c1cnccn1)C(=O)N[C@@H](CCCCNC(=O)c1cnccn1)C(=O)N[C@@H](CCCCNC(=O)c1cnccn1)C(=O)*; Pyrazinecarbonyl = O=C(c1cnccn1)* Bounds are passed on as bounds.

This assay can be described thus: Binding affinity to HIV1 rev response element 2B RNA by 2-AP based displacement assay. More on the design: species or system Human immunodeficiency virus 1. The procedure, abridged: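 2-AP-labeled RRE IIB (0.1 μM) refolded at 95 °C 3 min, snap-cooled; titrated with peptide 0–20 μM in 10 mM potassium phosphate, 100 mM KCl, 1 mM MgCl2, 20 mM NaCl, pH 7.0; excitation 310 nm, emission decrease at 372 nm; Kd from Hill fit; at least duplicate, SD. Competition lines include 10-fold excess unlabeled RNA/DNA competitor.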
In turn, `NC(=O)[C@H](Cc1ccc(O)cc1)NC(=O)[C@H]1C[C@@H](N)CN1C(=O)CN(CCNC(=O)[C@H](CCCCNC(=O)c1cnccn1)NC(=O)[C@H](CCCCNC(=O)[C@H](Cc1cccc2ccccc12)NC(=O)[C@H](CCCCNC(=O)c1ccc(B(O)O)cc1)NC(=O)[C@H]1C[C@@H](N)CN1)NC(=O)[C@H](Cc1cccc2ccccc12)NC(=O)[C@H](CCCCNC(=O)c1ccc(B(O)O)cc1)NC(=O)[C@H]1C[C@@H](N)CN1)C(=O)Cn1cnc2c(=O)[nH]c(N)nc21` gave a pKd of 5.50.
The result for `N=C(N)N[C@@H]1C[C@H](C(=O)N2C[C@H](N)C[C@@H]2C(=O)N[C@@H](Cc2ccc(O)cc2)C(N)=O)N(C(=O)CN(CCNC(=O)[C@H](CCCCNC(=O)[C@H]2C[C@@H](NC(=N)N)CN2C(=O)[C@H]2C[C@@H](N)CN2C(=O)[C@@H](N)CCCCNC(=O)c2cnccn2)NC(=O)[C@H]2C[C@@H](NC(=N)N)CN2C(=O)[C@H]2C[C@@H](N)CN2C(=O)[C@@H](N)CCCCNC(=O)c2cnccn2)C(=O)Cn2cnc3c(=O)[nH]c(N)nc32)C1` reads 5.95.
The compound `N=C(N)N[C@H]1CN[C@@H](C(=O)N[C@@H](CCCCNC(=O)c2ccc(B3OC(=O)c4cc(O)ccc4O3)cc2)C(=O)N[C@@H](CCCCNC(=O)c2ccc(B3OC(=O)c4cc(O)ccc4O3)cc2)C(=O)NCCCC[C@H](NC(=O)[C@H](CCCCNC(=O)c2ccc(B3OC(=O)c4cc(O)ccc4O3)cc2)NC(=O)[C@H](CCCCNC(=O)c2ccc(B3OC(=O)c4cc(O)ccc4O3)cc2)NC(=O)[C@H]2C[C@@H](NC(=N)N)CN2)C(=O)N[C@@H](CCCCNC(=O)c2ccc(B3OC(=O)c4cc(O)ccc4O3)cc2)C(=O)N[C@@H](CCCCNC(=O)c2cnccn2)C(=O)N[C@@H](Cc2cccc3ccccc23)C(=O)N[C@@H](Cc2ccc(O)cc2)C(N)=O)C1` had a pKd of under 5.00.
The result for `N=C(N)N[C@@H]1C[C@H](C(=O)N[C@@H](Cc2ccc(O)cc2)C(N)=O)N(C(=O)[C@H](CCCCNC(=O)c2ccc(B(O)O)cc2)NC(=O)[C@H](CCCCNC(=O)c2ccc(B(O)O)cc2)NC(=O)[C@H](CCCCNC(=O)[C@H]2C[C@@H](N)CN2C(=O)[C@H]2C[C@@H](N)CN2C(=O)[C@H]2C[C@@H](NC(=N)N)CN2)NC(=O)[C@H]2C[C@@H](N)CN2C(=O)[C@H]2C[C@@H](N)CN2C(=O)[C@H]2C[C@@H](NC(=N)N)CN2)C1` reads 5.35; that for `N=C(N)N[C@H]1CN[C@@H](C(=O)N2C[C@H](N)C[C@@H]2C(=O)N2C[C@H](N)C[C@@H]2C(=O)NCCCC[C@H](NC(=O)[C@H]2C[C@@H](N)CN2C(=O)[C@H]2C[C@@H](N)CN2C(=O)[C@H]2C[C@@H](NC(=N)N)CN2)C(=O)N[C@@H](CCCCNC(=O)c2cnccn2)C(=O)N[C@@H](Cc2cccc3ccccc23)C(=O)N2C[C@H](N)C[C@@H]2C(=O)N[C@@H](Cc2ccc(O)cc2)C(N)=O)C1`, 5.53; that for `N=C(N)N[C@@H]1C[C@H](C(=O)N2C[C@H](N)C[C@@H]2C(=O)N[C@@H](Cc2ccc(O)cc2)C(N)=O)N(C(=O)[C@H]2C[C@@H](N)CN2C(=O)[C@H](CCCCNC(=O)[C@H]2C[C@@H](N)CN2C(=O)[C@H]2C[C@@H](NC(=N)N)CN2C(=O)[C@H]2C[C@@H](N)CN2)NC(=O)[C@H]2C[C@@H](N)CN2C(=O)[C@H]2C[C@@H](NC(=N)N)CN2C(=O)[C@H]2C[C@@H](N)CN2)C1`, 6.14.
`N=C(N)N[C@H]1CN[C@@H](C(=O)N2C[C@H](N)C[C@@H]2C(=O)N2C[C@H](N)C[C@@H]2C(=O)NCCCC[C@H](NC(=O)[C@H]2C[C@@H](N)CN2C(=O)[C@H]2C[C@@H](N)CN2C(=O)[C@H]2C[C@@H](NC(=N)N)CN2)C(=O)N[C@@H](CCCCNC(=O)c2cnccn2)C(=O)NCCN(CC(=O)N2C[C@H](N)C[C@@H]2C(=O)N[C@@H](Cc2ccc(O)cc2)C(N)=O)C(=O)Cn2cnc3c(=O)[nH]c(N)nc32)C1` gave a pKd of 5.99.
The result for `N=C(N)N[C@@H]1C[C@H](C(=O)N2C[C@H](NC(=N)N)C[C@@H]2C(=O)N[C@@H](CCCCNC(=O)c2cnccn2)C(=O)N[C@@H](Cc2ccc(O)cc2)C(N)=O)N(C(=O)[C@H](CCCCNC(=O)[C@H](CCCCNC(=O)c2cnccn2)NC(=O)[C@H]2C[C@@H](N)CN2C(=O)[C@H]2C[C@@H](NC(=N)N)CN2)NC(=O)[C@H](CCCCNC(=O)c2cnccn2)NC(=O)[C@H]2C[C@@H](N)CN2C(=O)[C@H]2C[C@@H](NC(=N)N)CN2)C1` reads 5.89.
The result for `NC(=O)[C@H](Cc1ccc(O)cc1)NC(=O)[C@H](CCCCNC(=O)c1cnccn1)NC(=O)[C@H](CCCCNC(=O)c1cnccn1)NC(=O)[C@H](CCCCNC(=O)c1cnccn1)NC(=O)[C@H](CCCCNC(=O)[C@H](CCCCNC(=O)c1cnccn1)NC(=O)[C@H](CCCCNC(=O)c1cnccn1)NC(=O)[C@@H](N)CCCCNC(=O)c1cnccn1)NC(=O)[C@H](CCCCNC(=O)c1cnccn1)NC(=O)[C@H](CCCCNC(=O)c1cnccn1)NC(=O)[C@@H](N)CCCCNC(=O)c1cnccn1` (H-K(Pyrazinecarbonyl)K(Pyrazinecarbonyl)K(Pyrazinecarbonyl)K(X1)K(Pyrazinecarbonyl)K(Pyrazinecarbonyl)K(Pyrazinecarbonyl)Y-NH2) reads under 5.00; that for `N=C(N)N[C@@H]1C[C@H](C(=O)N[C@@H](Cc2ccc(O)cc2)C(N)=O)N(C(=O)[C@H](Cc2cccc3ccccc23)NC(=O)[C@H](CCCCNC(=O)c2cnccn2)NC(=O)[C@H](CCCCNC(=O)[C@H](Cc2cccc3ccccc23)NC(=O)[C@H](CCCCNC(=O)c2ccc(B3OC(=O)c4cc(O)ccc4O3)cc2)NC(=O)[C@H]2C[C@@H](NC(=N)N)CN2)NC(=O)[C@H](Cc2cccc3ccccc23)NC(=O)[C@H](CCCCNC(=O)c2ccc(B3OC(=O)c4cc(O)ccc4O3)cc2)NC(=O)[C@H]2C[C@@H](NC(=N)N)CN2)C1`, 5.30.
Compound `N=C(N)N[C@H]1CN[C@@H](C(=O)N2C[C@H](N)C[C@@H]2C(=O)N2C[C@H](N)C[C@@H]2C(=O)NCCCC[C@H](NC(=O)[C@H]2C[C@@H](N)CN2C(=O)[C@H]2C[C@@H](N)CN2C(=O)[C@H]2C[C@@H](NC(=N)N)CN2)C(=O)NCCN(CC(=O)NCCN(CC(=O)N2C[C@H](N)C[C@@H]2C(=O)N[C@@H](Cc2ccc(O)cc2)C(N)=O)C(=O)Cn2cnc3c(=O)[nH]c(N)nc32)C(=O)Cn2cnc3c(=O)[nH]c(N)nc32)C1` gave a pKd of 5.75.
The result for `N=C(N)N[C@H]1CN[C@@H](C(=O)N2C[C@H](N)C[C@@H]2C(=O)NCCN(CC(=O)NCCCC[C@H](NC(=O)CN(CCNC(=O)[C@H]2C[C@@H](N)CN2C(=O)[C@H]2C[C@@H](NC(=N)N)CN2)C(=O)Cn2cnc3c(=O)[nH]c(N)nc32)C(=O)NCCN(CC(=O)N[C@@H](CCCCNC(=O)c2ccc(B3OC(=O)c4cc(O)ccc4O3)cc2)C(=O)N[C@@H](CCCCNC(=O)c2cnccn2)C(=O)N[C@@H](Cc2ccc(O)cc2)C(N)=O)C(=O)Cn2cnc3c(=O)[nH]c(N)nc32)C(=O)Cn2cnc3c(=O)[nH]c(N)nc32)C1` reads 5.93.
The result for `N=C(N)N[C@H]1CN[C@@H](C(=O)N2C[C@H](N)C[C@@H]2C(=O)N[C@@H](Cc2cccc3ccccc23)C(=O)NCCCC[C@H](NC(=O)[C@H](Cc2cccc3ccccc23)NC(=O)[C@H]2C[C@@H](N)CN2C(=O)[C@H]2C[C@@H](NC(=N)N)CN2)C(=O)NCCN(CC(=O)NCCN(CC(=O)N[C@@H](Cc2cccc3ccccc23)C(=O)N[C@@H](Cc2ccc(O)cc2)C(N)=O)C(=O)Cn2cnc3c(=O)[nH]c(N)nc32)C(=O)Cn2cnc3c(=O)[nH]c(N)nc32)C1` reads 6.18.
